# Test results as given in ChEMBL document CHEMBL1121835, “Synthesis and anxiolytic activity of 6-(substituted-phenyl)-1,2,4-triazolo[4,3-b]pyridazines” (J Med Chem, 1981).
# pIC50: −log10 of the molar value. Activity calls are given as the source filed them. The calls are words filed in the database; no cut-off is given here.
# Experiments:
# [1] = organism: Rattus norvegicus; assay: Anxiolytic activity for protection against pentylenetetrazole-induced convulsions.; format: functional, organism-based
# In short: (§1)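 Rats in groups of 10, food-deprived 24 h, given 4–6 graded doses of compound orally (or ip where noted). PTZ at 23 mg/kg was injected iv into the caudal vein 60 min later. Protection meant no clonic seizure lasting at least 5 s. The number protected was counted and the ED50 estimated.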
# [2] = target: T1, GABA-A receptor; anion channel (Rattus norvegicus) (UniProt O09028+P15431+P18506+P18508+P19969+P20236+P23574+P23576+P28471+P28473+P30191+P62813+P63079+P63138+Q91ZM7+Q9ES14); assay: In vitro inhibition of [3H]diazepam binding towards Benzodiazepine receptor at 1 uM; format: protein-complex assay
# [3] = test system: Rattus norvegicus; assay: Hypotensive activity in saline-loaded spontaneously hypertensive rats following 100 mg/kg p.o. administration.; format: functional; parameters: unit not given beside the values; conditions: route oral
# In short: (§2)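 Male Okamoto SH rats, about 300 g, gavaged with compound suspended in 2% boiled starch, with 0.9% NaCl loading at 25 mL/kg, at 0 h. An identical dose without saline followed at 24 h. Mean arterial pressure was taken by iliac artery puncture under local lidocaine at 28 h. Values are from one to three rats.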
# [4] = test system: Rattus norvegicus; assay: In vivo protection against pentylenetetrazole-induced convulsions in the rat.; format: functional; in short: as §1
# [5] = organism: Rattus norvegicus; assay: Anxiolytic activity for protection against pentylenetetrazole-induced convulsions in experiment 1; format: functional; in short: as §1
# [6] = test system: Rattus norvegicus; assay: Hypotensive activity evaluated as mean arterial blood pressure (MABP) in saline-loaded spontaneously hypertensive rats dosed (per oral) at 25 mg/kg; format: functional; in short: as §2
# [7] = organism: Rattus norvegicus; assay: Average reduction in blood pressure over control (4 rats) at 4 hr in spontaneous hypertensive rats; format: functional
# In short: (§3)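 Conscious cannulated male Okamoto SH rats, 300–350 g, dosed po with vehicle (2% boiled starch) or compound at 1, 5, 10 and 25 mg/kg. A second po dose was given 20 h later, and pressure was recorded continuously for 4 h. The value is the mean reduction against controls at 2 and 4 h, n = 4.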
# [8] = organism: Rattus norvegicus; assay: Average reduction in blood pressure over control (4 rats) at 2 hr in spontaneous hypertensive rats; format: functional; in short: as §3
# [9] = organism: Rattus norvegicus; assay: Anxiolytic activity for protection against pentylenetetrazole-induced convulsions in experiment 2; format: functional; in short: as §1
# [10] = target: GABA-A receptor; anion channel; assay: In vitro for inhibition of [3H]diazepam towards Benzodiazepine receptor from rat; format: protein-complex assay
# In short: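 Rat frontal cortex homogenized in ice-cold 0.32 M sucrose; crude P2 synaptosomal fraction resuspended in 50 mM Tris-HCl pH 7.4. IC50 read graphically from % inhibition vs log concentration plots.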
# [11] = target: T1, GABA-A receptor; anion channel (Rattus norvegicus); assay: In vitro percent inhibition of [3H]diazepam binding to rat GABA-A benzodiazepine receptor at 1 uM; format: protein-complex assay
# [12] = test system: Rattus norvegicus; assay: Compound was evaluated for anxiolytic activity for protection against pentylenetetrazole-induced convulsions; No activity at 50 mg/kg; format: functional, organism-based; parameters: dose 50 mg/kg; in short: as §1
# [13] = test system: Rattus norvegicus; assay: Compound was evaluated for anxiolytic activity for protection against pentylenetetrazole-induced convulsions; No activity at 50 mg/Kg; format: functional, organism-based; in short: as §1
# [14] = organism: Rattus norvegicus; assay: Compound was evaluated for anxiolytic activity for protection against pentylenetetrazole-induced convulsions in experiment 2; format: functional; in short: as §1
# [15] = test system: Rattus norvegicus; assay: Compound was evaluated for anxiolytic activity for protection against pentylenetetrazole-induced convulsions; no activity at 50 mg/kg; format: functional, organism-based; parameters: dose 50 mg/kg; in short: as §1
# [16] = Rattus norvegicus, read-out: ED50
SMILES,inhibition [2] [%],MABP [3],ED50 [4] [mg/kg],also measured
Clc1ccc(-c2ccc3nnc(-c4ccccc4)n3n2)cc1,–,–,–,ED50 [1]: inactive
Fc1ccccc1-c1ccc2nncn2n1,16,112,17,–
CCCc1nnc2ccc(-c3cccc(C(F)(F)F)c3)nn12,–,112,–,MABP [6]: 165; ED50 [1]: inactive
CCc1nnc2ccc(-c3ccc(C(F)(F)F)cc3)nn12,–,129,~50,MABP [6]: 157
FC(F)(F)c1nnc2ccc(-c3ccccc3)nn12,–,–,–,"ED50 [5, 16]: 15 mg/kg; ED50 [9]: 18 mg/kg"
CCc1nnc2ccc(-c3ccccc3)nn12,–,–,–,ED50 [12]: inactive
Cc1cc2nncn2nc1-c1cccc(C(F)(F)F)c1,21,–,12.9,–
FC(F)(F)c1cccc(-c2ccc3nncn3n2)c1,55,90,–,"ED50 [5, 16]: 4.5 mg/kg; MABP [6]: 117; pIC50 [10]: 6.04; ED50 [14]: 2.5 mg/kg"
Cc1cc2nncn2nc1-c1cccc(F)c1,–,142,–,ED50 [1]: inactive
Cl.NNc1nncc2ccccc12 [HYDRALAZINE HYDROCHLORIDE],–,–,–,MABP [6]: 82
Cc1cc2nncn2nc1-c1cccc(C#N)c1,–,88,34,MABP [6]: 135
O=[N+]([O-])c1cccc(-c2ccc3nncn3n2)c1,–,–,22,–
Cl.Clc1cccc(Cl)c1NC1=NCCN1 [CLONIDINE HYDROCHLORIDE],–,102,–,–

# The next lines start with results.
inhibition [2] [%],SMILES,MABP [3],ED50 [4] [mg/kg],also measured
60,FC(F)(F)c1cccc(-c2ccc3nnc(C(F)(F)F)n3n2)c1,–,–,ED50 [1]: inactive
< 10,Clc1ccc(-c2ccc3nncn3n2)cc1,110,–,"ED50 [5, 16]: 5.3 mg/kg; MABP [6]: 136; BP [7]: -17 mmHg; BP [8]: -15 mmHg; ED50 [9]: 9.8 mg/kg"
65,Cc1nnc2ccc(-c3ccc(F)cc3)nn12,–,–,"ED50 [5]: 2 mg/kg; ED50 [5, 16]: 3.4 mg/kg; pIC50 [10]: 6.23; inhibition [11]: 64%"
68,Cc1cccc(-c2ccc3nnc(C)n3n2)c1,–,~50,–
37,Cc1nnc2ccc(-c3ccccc3F)nn12,–,10.4,pIC50 [10]: 5.13
< 10,Cc1cc(-c2ccc(F)cc2)nn2c(C)nnc12,126,–,ED50 [1]: inactive
< 10,Cc1nnc2ccc(-c3ccccc3Cl)nn12,123,14,–
73,CCc1nnc2ccc(-c3cccc(C(F)(F)F)c3)nn12,–,24,pIC50 [10]: 6.55
67,FC(F)(F)c1cccc(-c2ccc3nnc(CCl)n3n2)c1,–,–,pIC50 [10]: 6.41; ED50 [13]: inactive
47,Cc1nnc2ccc(-c3cccc(F)c3)nn12,–,3.1,pIC50 [10]: 5.92; inhibition [11]: 43%
74,COc1cccc(-c2ccc3nnc(C)n3n2)c1,–,–,pIC50 [10]: 6.51
38,CCCc1nnc2ccc(-c3ccccc3)nn12,110,–,MABP [6]: 145
< 10,Cc1cc(-c2cccc(C(F)(F)F)c2)nn2c(C)nnc12,–,–,ED50 [13]: inactive
45,ClCc1nnc2ccc(-c3ccccc3)nn12,–,–,inhibition [11]: 47%; ED50 [13]: inactive
< 10,Cc1cc2nnc(C)n2nc1-c1cccc(F)c1,–,–,ED50 [1]: inactive
16,Fc1ccc(-c2ccc3nncn3n2)cc1,88,–,"ED50 [5, 16]: 5 mg/kg; MABP [6]: 123; BP [7]: -31 mmHg; BP [8]: -26 mmHg; ED50 [9]: 2.2 mg/kg"
< 10,Cc1cc(-c2cccc(C(F)(F)F)c2)nn2cnnc12,102,–,EC50 [15]: Not Active
